Screening data: PubChem BioAssay, Broad Institute
SR-BI uptake up – activators of SR-BI mediated HDL lipid uptake. CHO ldlA[mSR-BI] cells, DiI-HDL uptake fluorescence, 3 h; 100 = double the neutral-control signal. activation, % at 12.5 µM. 0.096% of 320,000 active. AID 504775;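 active = mean replicate activation of at least 60% and every replicate at or above 60%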;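 also: 0% = median plate neutral-control signal and 100% = twice that signal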
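Test system: SR-BI-overexpressing, LDLR-lacking CHO cells. Measured by: DiI fluorescence, bottom read. Medium: Ham's F12 with 0.5% BSA, HEPES 25 mM, pH 7.4. Timing: 3 h uptake period with compound, 37 °C.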
miR-122 sensor – inhibitors of miR-122 in Huh7 cells. Huh7 miR-122 Renilla luciferase sensor, 48 h; neutral wells = 0, positive control = 100. activation (reporter increase), % at 12.5 µM. 0.3% of 340,000 active;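 active = mean replicate activation score at least 90 and every replicate individually at or above 90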;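 also: higher luciferase means less miR-122 activity so hits act as miR-122 inhibitors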
SR-BI DiI inh – blocks mouse SR-BI lipid uptake from DiI-HDL; Q61009; ldlA[mSR-BI] CHO cells, DiI-HDL uptake fluorescence, 3 h; 0.96% of 320,000 active; inhibition, % at 12.5 µM;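 active = mean replicate inhibition of at least 70% and a set share of replicates each scoring 70 or more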;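 also: 0% = median of neutral control wells and 100% = median of positive control wells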
Target sequence (Q61009 whole entry, looked up): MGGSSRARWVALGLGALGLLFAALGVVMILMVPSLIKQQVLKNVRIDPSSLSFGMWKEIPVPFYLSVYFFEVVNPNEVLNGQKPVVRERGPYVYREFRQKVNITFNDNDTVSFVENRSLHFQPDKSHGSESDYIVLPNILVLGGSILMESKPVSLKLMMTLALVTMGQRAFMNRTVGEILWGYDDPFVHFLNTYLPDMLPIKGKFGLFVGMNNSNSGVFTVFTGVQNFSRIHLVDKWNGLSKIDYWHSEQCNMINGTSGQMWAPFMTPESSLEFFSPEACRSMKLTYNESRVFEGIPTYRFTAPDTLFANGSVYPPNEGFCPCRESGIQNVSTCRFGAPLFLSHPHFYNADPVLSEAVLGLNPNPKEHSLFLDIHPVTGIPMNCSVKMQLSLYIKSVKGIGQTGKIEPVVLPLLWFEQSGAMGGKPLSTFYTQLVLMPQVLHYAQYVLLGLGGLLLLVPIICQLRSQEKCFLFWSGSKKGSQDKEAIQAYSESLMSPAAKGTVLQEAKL
CAL PDZ FP-1 – inhibitors of human CAL PDZ peptide binding. purified CAL PDZ, TMR-peptide fluorescence polarization, 1 h. 0.02% of 330,000 active. Q9HD26. inhibition, % at 20 µM. AID 504414;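 active = highest replicate inhibition of at least 40%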;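 also: plate controls were DMSO neutral control wells for no effect and unlabeled competitor peptide control wells for full effect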
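Control set: unlabelled peptide and DMSO controls / Material: purified CerCALP PDZ construct / Timing: 1 h incubation at room temperature before polarization reading / Doses: 20 µM, one dose / Detection: fluorescence polarization (mP)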
ARNT-TACC3 inh – ARNT/TACC3 interaction disruption. Q9Y6A5. AlphaScreen His-ARNT PAS-B/GST-TACC3 binding, luminescence; TACC3 fragment carries E629A point mutation. inhibition, % at 9.99 µM. 0.66% of 390,000 active;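 active = mean inhibition of replicates at least 50% and at least half of replicates each reaching 50%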;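 also: 0% = complete ARNT plus TACC3 wells and 100% = ARNT alone without TACC3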
CAL PDZ FP-2 – CAL PDZ (human) peptide binding inhibition; Q9HD26; purified CAL PDZ, TMR-peptide fluorescence polarization, 1 h; inhibition, % at 24.9 µM; 0.92% of 300,000 active;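 active = mean inhibition of at least 30% with at least half of replicates also reaching 30%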;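 also: 0% = DMSO neutral control and 100% = excess unlabeled competitor peptide PRC23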
The depositor's hits bear a star; x = not tested or not shown; [ ] = remark or other dose. Compounds with a hit are over-represented: about 2.1% of the library has one in this group of screens.

SMILES | SR-BI uptake up | miR-122 sensor | SR-BI DiI inh | CAL PDZ FP-1 | ARNT-TACC3 inh | CAL PDZ FP-2
Cc1noc(C)c1S(=O)(=O)Nc1ccc2c(c1)CC(=O)N([C@H](C)CO)C[C@H](C)[C@H](CN(C)S(C)(=O)=O)O2 | x | 3[16.7 µM] | x | x | -24 | x
C[C@H](O)C#Cc1ccc2c(c1)O[C@@H](CN(C)C(=O)C1CC1)[C@H](C)CN([C@@H](C)CO)S2(=O)=O | x | -7[16.7 µM] | x | x | -6 | x
CC1(C)NC(=O)N(CC(=O)OCC(=O)c2ccc(Cl)s2)C1=O | 3 | x | -3 | -1 | 0 | 7
CC1CCC/C(=C\Nc2ccc(O)cc2)C1=O (stereo not drawn) | 2 | -9 | -2 | -5 | 21* | -3
COc1cc(NC(=O)c2ccc(F)cc2)c(OC)cc1Cl | -61 | 3 | 61 | -2 | -3 | -3
CCOc1ccc(CCNC(=O)c2[nH]c(C)c(C(C)=O)c2CC)cc1OCC | -10 | x | 10 | -2 | x | -3
COCC(=O)Nc1ccc2c(c1)OC[C@H](C)N(Cc1cncnc1)C[C@@H](C)[C@H](OC)CN(C)C2=O | x | 19[16.7 µM] | x | x | x | x
C[C@H]1CN([C@@H](C)CO)S(=O)(=O)c2ccc(-c3cncnc3)cc2O[C@H]1CN(C)C(=O)CC1CC1 | x | 2[16.7 µM] | x | x | -1 | x
COc1ccc(NC(=O)CCCNC(=O)Cn2cnc3sc(C)c(C)c3c2=O)c(OC)c1 | 1 | -5 | -1 | -2 | 33 | -3
COc1ccc(OC)c(N(CC(=O)N2CCC(C)CC2)S(=O)(=O)c2ccccc2)c1 | -6 | 232* | 6 | -2 | 0 | -1
Cc1ccc2c(c1)c1nc3ccccc3nc1n2CCN1CCOCC1 | -42 | -2 | 42 | -2 | 0 | x
O=S(=O)(N[C@@H]1CC[C@@H](CCNS(=O)(=O)c2ccccc2Cl)O[C@@H]1CO)c1ccccc1 | x | x | x | x | -7 | x
CCCN1CCN(S(=O)(=O)c2ccc3c(c2)CCC(=O)N3)CC1 | 18 | -8 | -18 | -1 | -11 | 46*
COc1cc(/C=C2\COC/C(=C\c3cc(OC)c(OC)c(OC)c3)C2=O)cc(OC)c1OC | -83 | x | 83* | 0 | -3 | -4
COc1ccc(-c2cc(-c3ccc(OC)cc3)c(C#N)c(SC)n2)cc1 | -80 | -3 | 80* | -1 | x | 0
COc1cccc(-c2nc(CS(=O)(=O)CC(=O)N3CCN(C4CCCCC4)CC3)c(C)o2)c1 | -75 | 3 | 75* | -1 | -1 | -4
C=CCNc1nc(Nc2ccc([N+](=O)[O-])cc2)nc(N2CCCC2)n1 | -76 | x | 76* | -2 | x | -3
COc1cc(/C=C2/CCC/C(=C\c3cc(O)c(OC)c(Cl)c3)C2=O)cc(Cl)c1O | -67 | 113* | 67 | -1 | 3 | -4
COn1c(SCc2ccc(C)cc2C)nc2ccccc2c1=O | -29 | 3 | 29 | x | -4 | 48*
Cc1ccccc1NC(=S)c1nc2ccccc2[nH]1 | -79 | 6 | 79* | -1 | 49* | 6
Cc1cc(C)nc(N/N=C/c2sccc2C)n1 | -18 | x | 18 | -2 | -2 | 13
O=C(N[C@H]1CC[C@H](CCNC(=O)c2ccccc2F)O[C@@H]1CO)c1cnccn1 | x | x | x | x | -9 | x
CC(=O)c1cccc(NC(=O)c2ccccc2-c2ccccc2C(=O)O)c1 | x | -1 | x | 0 | -7 | -2
COc1cccc(CSc2nnc(-c3ccncc3)n2C)c1 | -12 | -10 | 12 | 0 | 1 | 40*
CCCCNc1c(-c2ccc(-c3ccc(OC)cc3)c(OC)c2)nc2ccccn12 | -87 | 0 | 87* | -1 | 22 | -4
SMILES | SR-BI uptake up | miR-122 sensor | SR-BI DiI inh | CAL PDZ FP-1 | ARNT-TACC3 inh | CAL PDZ FP-2
N#Cc1ccc(OCC(=O)NCCCn2ccnc2)cc1 | 34 | -2 | -34 | 0 | 69* | -2
O=[N+]([O-])c1ccc(-c2c(-c3ccccc3)ncc3cc(F)ccc23)cc1 | -86 | x | 86* | 0 | -8 | 1
COc1cccc(S(=O)(=O)N[C@@H]2CC[C@H](CC(=O)NC3Cc4ccccc4C3)O[C@H]2CO)c1 | x | -11[16.7 µM] | x | x | -3 | x
COc1ccc(C(=O)NCC(=O)N/N=C/C(C)=C/c2ccco2)cc1OC | -85 | -18 | 85* | 0 | x | -3
Fc1cccc(NC(=S)NCCCN2CCOCC2)c1 | 23 | -1 | -23 | 0 | -1 | x
CO[C@@H]1CN(C)C(=O)c2ccc(NC(=O)C3CCC3)cc2OC[C@@H](C)N(C(=O)CN(C)C)C[C@@H]1C | x | 11[16.7 µM] | x | x | -5 | x
Cc1cc(C)cc(NS(=O)(=O)c2ccc(-c3cnc(C4CC4)o3)cc2)c1 | -1 | 375* | 1 | -2 | 8 | -4
O=[N+]([O-])c1ccc(Oc2cccnc2)c([N+](=O)[O-])c1 | 5 | 0 | -5 | -1 | -5 | 37*
C[C@@H]1CN([C@@H](C)CO)C(=O)c2cccc(NC(=O)c3ccncc3)c2O[C@@H]1CN(C)Cc1ccc(C(=O)Nc2ccccc2N)cc1 | x | 47[16.7 µM] | x | x | 16 | x
